Measurements as given in ChEMBL document CHEMBL4837214, “Design, synthesis, and biological evaluation of novel tetrahydroprotoberberine derivatives to reduce SREBPs expression for the treatment of hyperlipidemia” (Eur J Med Chem, 2021).
Active and inactive are the calls of the source. The rule behind the calls is not given here.

Key:
HepG2 [1] = assay: Down regulation of precursor and mature forms of SREBP-2 protein expression in human HepG2 cells after 24 hrs by Western blotting analysis; type: functional, cell-based; details: dose 5-80 µM
Summary of the method: (§1)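 HepG2 cells treated 24 h at the indicated doses and lysed in RIPA buffer with protease inhibitors; protein quantified by BCA. Lysates run on 10% SDS-PAGE and blotted to nitrocellulose. After 5% milk block, primary antibody applied overnight at 4 °C and secondary 1 h at room temperature. β-actin served as loading reference.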

[2] = Toxicity in high fat diet-induced C57BL/6J mouse assessed as reduction in body weight at 170 to 340 mg/kg, po measured every week for 6 weeks; type: organism-based; details: in vivo, 1008 h, dose 170-340 mg/kg
Summary of the method: (§2)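 Male C57BL/6J mice, six weeks old, fed a 45%-fat diet (HFD) for 15 weeks; chow-fed mice served as controls. Obese mice were randomized to vehicle (0.1% w/v CMC-Na) or 170 or 340 mg/kg, gavaged daily for 6 weeks while diet continued. Body weight, food intake, organ weights, serum lipids, tissue histology (H&E, Oil red O), liver SREBP blots and liver qPCR followed.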

HepG2 [3] = assay: Effect on PCSK9 protein expression in human HepG2 cells at 10 uM incubated for 24 hrs by Western blotting analysis; type: functional, cell-based; summary of the method: as §1
HepG2 [4] = assay: Down regulation of ACC gene expression in human HepG2 cells by qRT-PCR analysis; type: functional, cell-based
HepG2 [5] = assay: Down regulation of FASN gene expression in human HepG2 cells by qRT-PCR analysis; type: functional, cell-based
HepG2 [6] = assay: Down regulation of SCD gene expression in human HepG2 cells by qRT-PCR analysis; type: functional, cell-based
[7] = AUC (0 to infinity) in Sprague-Dawley rat at 10 mg/kg, po measured upto 24 hrs by LC-MS/MS analysis; type: ADME, organism-based; set-up: route oral, dose 10 mg/kg, time <=24; details: in vivo
Summary of the method: (§3)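 Six SD rats split into two groups (n=3 each), dosed once either intravenously at 1 mg/kg or orally at 10 mg/kg. Blood sampled at 2 min–12 h after IV dosing and at 5 min–24 h after oral dosing. Serum drug level measured by LC/MS/MS. AUC0-∞ is the mean of three runs.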

[8] = AUC (0 to infinity) in Sprague-Dawley rat at 1 mg/kg, iv measured upto 12 hrs by LC-MS/MS analysis; type: ADME, organism-based; set-up: route intravenous, dose 1 mg/kg, time <=12; details: in vivo; summary of the method: as §3
[9] = Half life in Sprague-Dawley rat at 10 mg/kg, po measured upto 24 hrs by LC-MS/MS analysis; type: ADME, organism-based; details: in vivo
Summary of the method: (§4)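 Six SD rats split into two groups of three, dosed 1 mg/kg IV or 10 mg/kg orally. IV blood drawn at 2, 5, 15, 30 min and 1, 2, 4, 6, 8, 12 h. Oral blood drawn at 5, 15, 30 min and 1, 2, 4, 6, 8, 12, 24 h. Serum drug measured by LC/MS/MS. Parameters are the average of three runs.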

[10] = Half life in Sprague-Dawley rat at 1 mg/kg, iv measured upto 12 hrs by LC-MS/MS analysis; type: ADME, organism-based; details: in vivo; summary of the method: as §4
[11] = Clearance in Sprague-Dawley rat at 10 mg/kg, po measured upto 24 hrs by LC-MS/MS analysis; type: ADME, organism-based; details: in vivo; summary of the method: as §4
[12] = Oral bioavailability in Sprague-Dawley rat at 10 mg/kg measured upto 24 hrs by LC-MS/MS analysis; type: ADME, organism-based; details: in vivo; summary of the method: as §4
Mus musculus [13] = assay: Hypolipidemic activity in high fat diet-fed C57BL/6J mouse assessed as reduction in epididymal fat/body weight ratio at 170 to 340 mg/kg/day, po administered for 6 weeks; type: functional, organism-based; details: dose 170-340 mg/kg/day; summary of the method: as §2
Mus musculus [14] = assay: Hypolipidemic activity in high fat diet-fed C57BL/6J mouse assessed as increase in brown fat/body weight ratio at 340 mg/kg/day, po administered for 6 weeks; type: functional, organism-based; summary of the method: as §2
[15] = Toxicity in high fat diet-induced C57BL/6J mouse assessed as reduction in food intake at 170 to 340 mg/kg, po measured every week for 6 weeks; type: organism-based; details: in vivo, 1008 h, dose 170-340 mg/kg; summary of the method: as §2
[16] = Toxicity in high fat diet-induced C57BL/6J mouse assessed as change in heart morphology at 170 to 340 mg/kg, po administered for 6 weeks by H and E staining-based assay; type: organism-based; details: in vivo, 1008 h, dose 170-340 mg/kg; summary of the method: as §2
[17] = Toxicity in high fat diet-induced C57BL/6J mouse assessed as change in spleen morphology at 170 to 340 mg/kg, po administered for 6 weeks by H and E staining-based assay; type: organism-based; details: in vivo, 1008 h, dose 170-340 mg/kg; summary of the method: as §2
Mus musculus [18] = assay: Hypolipidemic activity in high fat diet-induced C57BL/6J mouse assessed as reduction in serum TG level at 170 to 340 mg/kg, po administered daily for 6 weeks; type: functional, organism-based; details: dose 170-340 mg/kg; summary of the method: as §2
Mus musculus [19] = assay: Hypolipidemic activity in high fat diet-induced C57BL/6J mouse assessed as reduction in serum TC level at 170 to 340 mg/kg, po administered daily for 6 weeks; type: functional, organism-based; details: dose 170-340 mg/kg; summary of the method: as §2
Mus musculus [20] = assay: Hypolipidemic activity in high fat diet-induced C57BL/6J mouse assessed as reduction in SREBPs expression in liver at 170 to 340 mg/kg, po administered daily for 6 weeks by Western blot analysis; type: functional, organism-based; details: dose 170-340 mg/kg; summary of the method: as §2
Mus musculus [21] = assay: […] activity in high fat diet-induced C57BL/6J mouse assessed as reduction in LDLR mRNA level in liver at 170 to 340 mg/kg, po administered daily for 6 weeks by qRT-PCR analysis; type: functional, organism-based; details: dose 170-340 mg/kg; summary of the method: as §2
Mus musculus [22] = assay: […] activity in high fat diet-induced C57BL/6J mouse assessed as reduction in Scd mRNA level in liver at 170 to 340 mg/kg, po administered daily for 6 weeks by qRT-PCR analysis; type: functional, organism-based; details: dose 170-340 mg/kg; summary of the method: as §2
Mus musculus [23] = assay: Hypolipidemic activity in high fat diet-induced C57BL/6J mouse assessed as reduction in lipid accumulation in liver at 170 to 340 mg/kg, po administered daily for 6 weeks by Oil Red O staining based assay; type: functional, organism-based; details: dose 170-340 mg/kg; summary of the method: as §2
Mus musculus [24] = assay: Hypolipidemic activity in high fat diet-induced C57BL/6J mouse assessed as reduction in cell size of WAT at 170 to 340 mg/kg, po administered daily for 6 weeks by H and E staining based assay; type: functional, organism-based; details: dose 170-340 mg/kg; summary of the method: as §2

AUC [7]: 4290 ng·h/mL
AUC(0-inf) [8]: 659 ng·h/mL
half-life [9]: 5.36 h
half-life [10]: 4.95 h
CL [11]: 8.52 mL/min/kg
bioavailability [12]: 65.1%
SMILES: COc1ccc2c(c1OCC1CCCCC1)CN1CCc3cc4c(cc3C1C2)OCO4 (centres undefined)
Activity (HepG2 [1]): Dose-Dependent Effect
Activity [2]: Toxic
Activity (HepG2 [3]): inactive
Activity (HepG2 [4]): Active
Activity (HepG2 [5]): Active
Activity (HepG2 [6]): Active
Activity (Mus musculus [13]): Active
Activity (Mus musculus [14]): Active
Activity [15]: Non-Toxic
Activity [16]: Non-Toxic
Activity [17]: Non-Toxic
Activity (Mus musculus [18]): Active
Activity (Mus musculus [19]): Active
Activity (Mus musculus [20]): Active
Activity (Mus musculus [21]): Active
Activity (Mus musculus [22]): Active
Activity (Mus musculus [23]): Active
Activity (Mus musculus [24]): Active
